Screening data from PubChem BioAssay.
This is a sample that favours compounds with a hit; in the whole collection about 2.7% have one here.
Rev-erbA mod: Rev-erb alpha (human) modulation; P20393; AID 1259318; Rev-erbα–FITC-DNA binding, fluorescence polarization, 90 min; activity, % at 10 µM; hit rate 0.79% among 370,000;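 active = activity above about 14%, limit read from the data; passing the limit was not always enough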;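 also: 0% = DMSO wells with 35 nM protein and 100% = DMSO wells with 750 nM protein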
Target sequence (P20393 whole entry, looked up): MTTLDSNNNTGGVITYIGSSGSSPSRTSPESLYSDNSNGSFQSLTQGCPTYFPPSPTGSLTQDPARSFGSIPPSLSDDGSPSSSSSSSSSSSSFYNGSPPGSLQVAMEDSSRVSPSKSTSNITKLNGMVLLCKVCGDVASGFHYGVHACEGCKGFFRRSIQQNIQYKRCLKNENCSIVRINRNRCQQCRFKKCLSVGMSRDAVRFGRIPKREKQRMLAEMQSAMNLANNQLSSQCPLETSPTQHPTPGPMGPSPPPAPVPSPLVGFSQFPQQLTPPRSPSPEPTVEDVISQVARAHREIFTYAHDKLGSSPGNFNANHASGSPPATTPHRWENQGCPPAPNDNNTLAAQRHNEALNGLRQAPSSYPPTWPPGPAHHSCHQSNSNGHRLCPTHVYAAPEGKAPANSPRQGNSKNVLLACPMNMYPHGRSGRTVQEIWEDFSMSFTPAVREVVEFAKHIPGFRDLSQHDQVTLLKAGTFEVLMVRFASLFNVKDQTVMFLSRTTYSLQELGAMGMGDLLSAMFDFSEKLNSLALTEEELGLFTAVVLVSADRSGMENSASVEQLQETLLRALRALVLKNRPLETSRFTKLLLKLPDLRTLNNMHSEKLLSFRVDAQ
NR2E3 ag-1: agonists of human NR2E3 nuclear receptor; Q9Y5X4; CHO-S Gal4-NCOR/VP16-NR2E3 two-hybrid, luciferase; inhibition of corepressor binding, % at 3.98 µM; hit rate 0.35% among 360,000;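 active = inhibition above the mean of all tested compounds plus 3 SD, cut at about 70% in these data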;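 also: 0% = DMSO with NR2E3 transfected cells and 100% = cells lacking NR2E3 construct; higher means lower luciferase signal from less NR2E3 corepressor binding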
PG9 Ab binder: binds the HIV-1 gp120 antibody PG9; TR-FRET gp120-PG9 antibody binding; inhibition, % at 6.7 µM; hit rate 0.43% among 360,000; AID 624416; in the data active = inhibition above about 8.5%
MC4R antag cAMP: blocks human MC4R cAMP signaling; P32245; MC4R-expressing cells, MTII-stimulated cAMP, LANCE TR-FRET; inhibition, % at 6.5 µM; hit rate 0.48% among 360,000; AID 540295;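 active = inhibition above its plate's cutoff, the mean of tested wells on that plate plus 3 SD, cut at about 29% in these data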;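 also: 0% = Melanotan II alone and 100% = Melanotan II plus saturating MCL0020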
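Test system: U2OS cells stably expressing human melanocortin 4 receptor (MC4R); also added: Melanotan II challenge; compound: 6.5 µM single dose; timing: 30-min compound preincubation, 1-h Melanotan II challenge, 1-h detection, room temperature; signal: Eu-cAMP/anti-cAMP TR-FRET, emission 671 nm; repeats: one well per compound, no replicates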
NR2E3 ag-2: NR2E3 (human) agonism. hit rate 0.12% among 320,000. inhibition of corepressor binding, % at 4.78 µM. Q9Y5X4. GST-NR2E3/biotin-RetCOR TR-FRET, 1536-well;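 active = percent inhibition above the cutoff of mean plus 3 SD of all tested compounds, set per screening campaign, cut at about 20% in these data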;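 also: 0% = DMSO wells and 100% = biotin wells as full block of FRET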
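Material: NR2E3–RetCOR corepressor complex / Amount: 1.35 nM GST-NR2E3 / Medium: Tris pH 7.5 / Compound: single nominal compound dose of 4.8 µM / Incubation: 5 h at 4 °C / Technique: TR-FRET, Eu(K)-anti-GST donor, streptavidin-D2 acceptor, ex 340, em 617/671 nm / Read-out basis: percent loss of FRET ratio relative to control wells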
MC4R barr agon: human MC4R agonism via beta-arrestin; U2OS MC4R beta-arrestin complementation, luminescence; percent of melanotan II response, DMSO zero; P32245; hit rate 0.98% among 360,000; activation, % at 8.9 µM;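 active = activation above a per-plate cutoff, the mean activation of sample wells on that plate plus 3 SD, cut at about 8% in these data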
NR2E3 ag confirm: NR2E3 agonism confirmed in two-hybrid assay. shares compounds with NR2E3 ag-1. CHO-S mammalian two-hybrid NR2E3-NCOR, luciferase luminescence. inhibition, % at 3.98 µM. hit rate 51% among 2,300;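 active = average inhibition above a cutoff equal to the mean inhibition of all tested compounds plus one SD, cut at about 70% in these data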;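 also: 0% = DMSO in NR2E3 cells and 100% = DMSO in cells lacking NR2E3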
GAL4-VP16 luc: counter-screen for NR2E3 agonists: GAL4-VP16 reporter inhibitors. shares compounds with NR2E3 ag-1. CHO-S GAL4-VP16 luciferase reporter, luminescence. inhibition, % at 3.98 µM. hit rate 29% among 2,300;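 active = mean inhibition above a cutoff equal to the average over all tested compounds plus one standard deviation, cut at about 70% in these data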;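 also: luciferase from a UAS reporter driven by GAL4-VP16 transactivation; 0% = DMSO with VP16-transfected cells and 100% = DMSO with cells lacking VP16; higher means less reporter light so more repression of VP16 activity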
* hit, by the source's call; . = not tested or not shown.

SMILES	Rev-erbA mod	NR2E3 ag-1	PG9 Ab binder	MC4R antag cAMP	NR2E3 ag-2	MC4R barr agon	NR2E3 ag confirm	GAL4-VP16 luc
O=C(CSc1ccccc1)N1CCC(N2CCC(C(=O)N3CCCC3)CC2)CC1	1	88*	-1	8	-2	-2	-9	-3
CCCCc1ccc(S(=O)(=O)N/N=C(/C)c2ccncc2)cc1	-5	86*	-1	1	-1	-1	51	67
c1ccc(C(Cc2nc(-c3ccncc3)no2)c2ccccc2)cc1	10	64	-1	10	-2	0	75*	56
Cc1nnc(SCC(=O)N2CC(=O)Nc3ccccc32)s1	1	-26	-2	3	0	0	.	.
N#Cc1c(F)cccc1NCc1cccnc1	6	-46	-1	-6	-4	-2	.	.
Cn1c(=S)c2[nH]c(SCC3CCCO3)nc2n(C)c1=O (centres undefined)	1	53	-3	4	.	-1	38	-5
CCN(CC)S(=O)(=O)c1ccc(S(=O)(=O)Nc2c(C)nn(C)c2C)cc1	4	53	0	2	1	1	43	53
Cc1cnc(NC(=O)CN2CCN(c3ccccn3)CC2)s1	0	64	0	1	0	0	94*	16
CCOc1ccc(Nc2cc(C)nc(-n3nc(C)cc3C)n2)cc1	3	84*	-1	-20	-2	-2	28	32
CC(=O)Nc1ccc(-c2nc3cc(Cl)ccc3o2)cc1	-4	-76	0	12	-4	-1	.	.
Cc1cccc(N2CCN(S(=O)(=O)c3ccc4c(c3)NC(=O)C(C)S4)CC2)c1C (centres undefined)	-1	53	1	-4	-2	-2	45	48
COc1ccc(NC(=O)CSc2nn3c(=O)c(C)nnc3s2)cc1	-9	-30	-1	-1	1	-5	.	.
COc1ccc(CNS(=O)(=O)c2ccc3c(c2)CC(C)N3C(=O)C2CC2)cc1 (centres undefined)	-2	95*	-2	2	1	-2	89*	75*
COCCNC(=S)N/N=C/c1ccccc1C(=O)O	2	13	-2	-1	1	0	.	.
O=S(=O)(/C=C/C=C/S(=O)(=O)c1ccccc1)c1ccccc1	-3	85*	0	22	.	-1	80*	29
O=C(CNCc1ccccn1)Nc1cc(C(F)(F)F)ccc1N1CCOCC1	-5	3	-1	10	2	0	.	.
O=C(Nc1ccc(F)cc1)c1nc(S(=O)(=O)Cc2ccccc2)ncc1Cl	5	33	1	8	3	-4	.	.
CC1Sc2ccc(S(=O)(=O)NCCc3ccc(Cl)cc3)cc2NC1=O (centres undefined)	1	34	-2	7	3	0	.	.
COc1cccc(CNc2nc(NCc3ccccc3)nc3ccsc23)c1	-3	60	-1	-9	.	1	51	53
COc1cccc(OCCn2cc(C(C)=O)c3ccccc32)c1	-1	65	1	-6	5	-1	80*	64
Cc1nc(C)c(-c2ccc(SCc3ccccc3F)nn2)s1	-2	-81	0	7	-3	-2	.	.
Cn1c(=O)c(C#N)c(-c2ccc(F)cc2)c2cc(C(=O)c3cc(Cl)cc(Cl)c3O)cnc21	-4	94*	1	15	-1	-3	100*	94*
Cc1ccc(S(=O)(=O)NNC(=O)C2Cc3c(ccc4ccccc34)O2)cc1 (centres undefined)	0	60	0	-3	2	3	8	52
CNc1nc(NCc2cccc(OC)c2)c2sccc2n1	5	13	1	-1	.	0	.	.
CCOC(=O)C1=C(C)NC2=C(C(=O)CC(C)(C)C2)C1c1ccc2c(c1)CCCN2C (centres undefined)	0	-27	-2	0	3	1	.	.
